From PMC12409571 (ACS Omega, 2025)

Assays:
[1] = test system: TRPA1 channels; details: read-out: EC50 (activation of TRPA1 channels); cited from earlier work
[2] = target: T1, human TRPA1 (Homo sapiens, UniProt O75762); assay: Whole-cell patch clamp of TRPA1 currents in HEK293T cells; type: cell-based
[3] = target: T1, human TRPA1; assay: Cell-attached single-channel recordings of TRPA1 in HEK293T cells; type: cell-based; details: −60 mV; 100 μM AITC alone, or with 5 μM PHL-B
[4] = target: rat TRPM8 (Rattus norvegicus, UniProt Q8R455); assay: Compound selectivity fluorescence-based Ca2+ assay, menthol-stimulated TRPM8; type: cell-based; details: 30 μM menthol; PHL-B different concentrations; sesamin 20 μM
Method in brief: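 HEK293T cells were cotransfected with rat TRPM8 and GCaMP6s and assayed after 48 h with GCaMP6s fluorescence. Channels were activated with 30 μM menthol; 20 μM sesamin served as the reference inhibitor. Read-out F/F0; N = 3–5 independent experiments.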

[5] = target: human TRPV1 (Homo sapiens, UniProt Q8NER1); assay: Compound selectivity fluorescence-based Ca2+ assay, capsaicin-stimulated TRPV1; type: cell-based; details: 10 μM capsaicin; PHL-B 0.1-10 μM; capsazepine 1 μM
[6] = 100 μM AITC alone, or 100 μM AITC + 5 μM PHL-B, voltage ramp

T1 sequence (O75762 whole entry): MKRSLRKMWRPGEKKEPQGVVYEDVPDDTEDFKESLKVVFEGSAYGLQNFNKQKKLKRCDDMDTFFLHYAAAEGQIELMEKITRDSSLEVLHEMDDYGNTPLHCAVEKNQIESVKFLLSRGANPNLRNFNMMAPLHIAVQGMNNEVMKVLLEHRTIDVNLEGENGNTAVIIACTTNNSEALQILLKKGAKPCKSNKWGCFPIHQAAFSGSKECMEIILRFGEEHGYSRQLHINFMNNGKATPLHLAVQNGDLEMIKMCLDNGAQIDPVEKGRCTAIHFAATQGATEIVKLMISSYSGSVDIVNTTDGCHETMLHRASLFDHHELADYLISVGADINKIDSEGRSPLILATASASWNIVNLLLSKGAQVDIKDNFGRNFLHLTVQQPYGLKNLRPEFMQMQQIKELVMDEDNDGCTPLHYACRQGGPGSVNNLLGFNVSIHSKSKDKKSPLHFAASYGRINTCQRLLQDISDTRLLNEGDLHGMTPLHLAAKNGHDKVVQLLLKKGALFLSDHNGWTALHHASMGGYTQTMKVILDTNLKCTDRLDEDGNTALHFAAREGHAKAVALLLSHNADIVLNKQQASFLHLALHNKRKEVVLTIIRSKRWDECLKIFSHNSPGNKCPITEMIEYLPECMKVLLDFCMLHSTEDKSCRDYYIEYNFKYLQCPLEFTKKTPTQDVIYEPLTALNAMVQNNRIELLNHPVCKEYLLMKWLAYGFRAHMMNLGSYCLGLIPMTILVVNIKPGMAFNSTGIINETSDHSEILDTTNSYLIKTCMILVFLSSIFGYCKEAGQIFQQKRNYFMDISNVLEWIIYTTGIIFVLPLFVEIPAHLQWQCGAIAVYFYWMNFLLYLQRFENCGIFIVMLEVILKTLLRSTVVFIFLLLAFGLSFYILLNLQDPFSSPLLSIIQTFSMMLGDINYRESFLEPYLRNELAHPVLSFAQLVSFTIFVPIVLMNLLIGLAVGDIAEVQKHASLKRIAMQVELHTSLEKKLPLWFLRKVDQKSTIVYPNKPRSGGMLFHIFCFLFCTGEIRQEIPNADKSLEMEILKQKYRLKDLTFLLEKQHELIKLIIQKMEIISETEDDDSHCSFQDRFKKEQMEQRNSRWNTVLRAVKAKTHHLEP
Sequence of human TRPV1 (Q8NER1 whole entry): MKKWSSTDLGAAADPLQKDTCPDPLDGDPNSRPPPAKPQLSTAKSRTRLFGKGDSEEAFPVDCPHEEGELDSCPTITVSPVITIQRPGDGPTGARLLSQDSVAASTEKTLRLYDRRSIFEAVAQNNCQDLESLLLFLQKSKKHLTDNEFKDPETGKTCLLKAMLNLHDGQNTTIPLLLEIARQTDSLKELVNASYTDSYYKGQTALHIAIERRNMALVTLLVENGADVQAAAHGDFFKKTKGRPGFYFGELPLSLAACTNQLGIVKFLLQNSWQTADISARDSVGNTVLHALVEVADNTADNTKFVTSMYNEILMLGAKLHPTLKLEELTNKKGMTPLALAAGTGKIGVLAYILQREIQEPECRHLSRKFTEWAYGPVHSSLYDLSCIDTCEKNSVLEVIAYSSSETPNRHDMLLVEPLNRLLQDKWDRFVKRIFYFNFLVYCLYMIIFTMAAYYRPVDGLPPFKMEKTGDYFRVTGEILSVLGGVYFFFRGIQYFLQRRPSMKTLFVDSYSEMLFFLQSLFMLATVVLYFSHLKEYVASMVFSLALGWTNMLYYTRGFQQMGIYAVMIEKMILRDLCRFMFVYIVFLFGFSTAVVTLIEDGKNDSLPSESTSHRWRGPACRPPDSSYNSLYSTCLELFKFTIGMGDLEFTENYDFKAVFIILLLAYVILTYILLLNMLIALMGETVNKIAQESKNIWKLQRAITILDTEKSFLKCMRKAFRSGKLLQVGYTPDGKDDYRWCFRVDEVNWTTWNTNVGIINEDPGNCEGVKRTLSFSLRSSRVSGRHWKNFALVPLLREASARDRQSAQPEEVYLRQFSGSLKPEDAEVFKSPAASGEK
Sequence of rat TRPM8 (Q8R455 whole entry): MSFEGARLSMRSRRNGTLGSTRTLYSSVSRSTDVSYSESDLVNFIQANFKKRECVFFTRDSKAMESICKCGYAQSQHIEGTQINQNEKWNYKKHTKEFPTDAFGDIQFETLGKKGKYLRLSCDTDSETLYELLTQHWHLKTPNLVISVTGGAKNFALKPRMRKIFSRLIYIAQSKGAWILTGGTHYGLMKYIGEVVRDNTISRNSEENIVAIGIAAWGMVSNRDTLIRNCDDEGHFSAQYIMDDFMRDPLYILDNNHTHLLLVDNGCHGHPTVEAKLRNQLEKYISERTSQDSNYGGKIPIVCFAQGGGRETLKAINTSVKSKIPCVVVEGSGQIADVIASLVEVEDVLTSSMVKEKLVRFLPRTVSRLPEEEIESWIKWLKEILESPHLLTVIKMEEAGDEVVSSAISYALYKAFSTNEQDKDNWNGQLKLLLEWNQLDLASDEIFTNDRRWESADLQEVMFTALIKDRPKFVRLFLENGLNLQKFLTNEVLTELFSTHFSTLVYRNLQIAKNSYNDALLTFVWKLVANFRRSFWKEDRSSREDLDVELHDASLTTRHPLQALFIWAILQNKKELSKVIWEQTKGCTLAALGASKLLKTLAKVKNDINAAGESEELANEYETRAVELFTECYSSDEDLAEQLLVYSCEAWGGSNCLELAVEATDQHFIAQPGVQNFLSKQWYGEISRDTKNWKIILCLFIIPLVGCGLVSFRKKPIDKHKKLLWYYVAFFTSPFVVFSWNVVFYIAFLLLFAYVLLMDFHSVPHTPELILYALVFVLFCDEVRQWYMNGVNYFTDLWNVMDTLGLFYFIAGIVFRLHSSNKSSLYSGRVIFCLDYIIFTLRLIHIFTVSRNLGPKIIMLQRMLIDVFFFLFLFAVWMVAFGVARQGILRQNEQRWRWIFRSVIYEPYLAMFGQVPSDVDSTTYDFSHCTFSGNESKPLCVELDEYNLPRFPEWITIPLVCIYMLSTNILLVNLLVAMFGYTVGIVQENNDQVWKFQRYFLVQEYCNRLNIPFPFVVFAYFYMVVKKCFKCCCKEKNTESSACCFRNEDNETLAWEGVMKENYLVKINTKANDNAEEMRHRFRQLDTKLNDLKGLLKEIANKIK

SMILES: CC(C)c1cc2c(c(O)c1O)[C@@]13CCCC(C)(C)[C@@H]1C[C@@H]2OC3=O [carnosol]
- EC50 [1]: ~12 µM

SMILES: C=CCN=C=S [AITC, allyl isothiocyanate]
- current density at +50 mV [2, 6]: 30.5 ± 2.9 pA/pF
- current density at −100 mV [2, 6]: −91.73 ± 11.47 pA/pF
- τoff (time course of recovery) ([2]; −60 mV, 100 μM AITC, or 100 μM AITC + 5 μM PHL-B): 28.6 ± 3.4 ms
- fold increase of channel open probability (PO) over basal [3]: approximately 150 fold

SMILES: c1cc2c(cc1[C@H]1OC[C@H]3[C@@H]1CO[C@@H]3c1ccc3c(c1)OCO3)OCO2 [sesamin]
- effect on menthol-induced Ca2+ influx (TRPM8) [4]: practically inhibited all

SMILES: Oc1cc2c(cc1O)CN(C(=S)NCCc1ccc(Cl)cc1)CCC2 [Capsazepine, capsazepine]
- effect on capsaicin-induced normalized fluorescence (TRPV1) [5]: fully abolished
